# DNP = 2,4-dinitrophenyl quencher group; MCA = fluorogenic coumarin group
# Legend:
# [1] = target: T1, Taspase1 (Homo sapiens, UniProt Q9H6P5); assay: In vitro cleavage of radiolabeled p75MLL reporter by recombinant Taspase1; assay type: biochemical; details: for activity against Taspase1 (cleavage of p75MLL): in vitro cleavage assay
# T1 sequence (Q9H6P5 1-233 limits assumed): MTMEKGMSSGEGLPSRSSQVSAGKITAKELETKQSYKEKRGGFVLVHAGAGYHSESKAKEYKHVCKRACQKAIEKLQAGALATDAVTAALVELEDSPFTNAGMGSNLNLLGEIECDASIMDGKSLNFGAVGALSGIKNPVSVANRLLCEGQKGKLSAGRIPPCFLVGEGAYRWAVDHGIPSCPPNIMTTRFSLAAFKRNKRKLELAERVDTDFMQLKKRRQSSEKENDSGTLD
# T1 sequence (Q9H6P5 234-420 limits assumed): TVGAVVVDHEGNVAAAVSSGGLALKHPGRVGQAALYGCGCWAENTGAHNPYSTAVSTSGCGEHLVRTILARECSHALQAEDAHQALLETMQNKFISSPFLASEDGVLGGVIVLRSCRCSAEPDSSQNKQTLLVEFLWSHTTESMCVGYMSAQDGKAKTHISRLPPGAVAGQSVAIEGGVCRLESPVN
# [2] = target: T2, Taspase1 precursor (p50T1α-β) (Homo sapiens, UniProt Q9H6P5); assay: Intramolecular autoproteolysis of radiolabeled Taspase1 precursor p50T1α-β; assay type: biochemical; details: increasing amounts, 6 hours at 30°C
# T2 sequence (Q9H6P5 1-420): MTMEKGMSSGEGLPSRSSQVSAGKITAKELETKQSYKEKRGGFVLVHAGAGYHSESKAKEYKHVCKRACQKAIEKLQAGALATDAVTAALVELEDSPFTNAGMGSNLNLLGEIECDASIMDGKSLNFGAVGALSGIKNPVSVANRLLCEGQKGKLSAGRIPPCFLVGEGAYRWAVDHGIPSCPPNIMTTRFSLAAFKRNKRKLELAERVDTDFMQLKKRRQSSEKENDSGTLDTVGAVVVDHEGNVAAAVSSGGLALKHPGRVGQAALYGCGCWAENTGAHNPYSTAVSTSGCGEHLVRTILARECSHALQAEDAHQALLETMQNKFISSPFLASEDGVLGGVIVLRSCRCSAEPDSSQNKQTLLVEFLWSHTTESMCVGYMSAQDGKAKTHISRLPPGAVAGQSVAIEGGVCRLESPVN
# Outline: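 Radiolabeled 50 kD Taspase1 precursor (p50T1α-β, 0.5 μl) incubated in cleavage buffer at 30°C for 6 hours with indicated concentrations of test compound. Maturation is scored as autoproteolytic conversion to the 28 kD α and 22 kD β subunits.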
# [3] = system: U251 xenograft; assay: U251 brain tumor xenograft, bioluminescent imaging; assay type: in vivo, mouse; details: treated on days 0, 2 and 4; compared to vehicle
# Outline: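 U251 cells stably expressing firefly luciferase were implanted subcutaneously into the flanks of male NOD-scid IL2Rγ−/− mice aged 6–8 weeks on day −1. Test compound was given at indicated doses on days 0, 2 and 4. Tumor mass was followed by bioluminescence imaging, normalized to 1 at day 0. Mean ± SD of 4 tumors per arm.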
# [4] = system: MMTV-wnt breast cancers; assay: MMTV-wnt mouse breast cancer model; assay type: in vivo; details: every other day, 5 intravenous injections
# [5] = In vivo toxicity profile after short term tail vein injections; set-up: species or system mouse
# [6] = target: Caspase8 (Homo sapiens, UniProt Q14790); assay: Caspase8-p22Bid in vitro cleavage assay; assay type: biochemical; details: 1 mM compound, 250 ng rCaspase8
# Caspase8, sequence (Q14790 217-374 limits assumed, species assumed): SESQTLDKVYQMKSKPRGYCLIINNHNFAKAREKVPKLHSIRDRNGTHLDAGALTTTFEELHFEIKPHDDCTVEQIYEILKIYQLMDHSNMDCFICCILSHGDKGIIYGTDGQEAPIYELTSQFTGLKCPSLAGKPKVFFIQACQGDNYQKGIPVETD
# Caspase8, sequence (Q14790 385-479 limits assumed, species assumed): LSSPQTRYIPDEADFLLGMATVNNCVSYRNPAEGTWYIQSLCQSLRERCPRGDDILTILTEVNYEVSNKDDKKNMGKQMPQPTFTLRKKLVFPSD
# [7] = system: autotaxin; details: cited from earlier work
# [8] = target: T1, Taspase1; assay: FRET-based Taspase1 cleavage assay with FRPR reporter; assay type: biochemical
# [9] = system: MMTV-neu breast cancers; assay: MMTV-neu mouse breast cancer model; assay type: in vivo; details: every other day, 5 intravenous injections
# [10] = system: Taspase1−/−;Taspase1 MEFs; assay: MTT relative cell number in SV40-transformed MEFs; assay type: cell-based, mouse; details: 1uM, 2 days
# [11] = system: U251 cells; assay: Growth inhibition of NCI60 brain tumor cell lines; assay type: cell-based, human; details: NCI DTP GI50 data confirmed by MTT, 2 days
# [12] = short term tail vein injections
compound,measurement,setting,value
"CC(C)C[C@H](NC(=O)[C@H](Cc1ccccc1)NC(=O)c1cnccn1)B(O)O [Bortezomib, reference compound]",activity against Taspase1 (cleavage of p75MLL),[1],no activity
COc1ccc(C(=O)OCc2ccc3c(c2)OCO3)cc1 [NSC23953],activity against Taspase1 (cleavage of p75MLL),[1],no demonstrable activity
O=[N+]([O-])c1cccc(NCNc2cccc([N+](=O)[O-])c2)c1 [NSC47905],activity against Taspase1 (cleavage of p75MLL),[1],no demonstrable activity
"O=[As](O)(O)c1ccc(Cc2ccc([As](=O)(O)O)cc2)cc1 [NSC48300, [4-[(4-arsonophenyl)methyl]phenyl] arsonic acid]",impact on Taspase1 autoproteolysis,[2],no impact
same,tumor growth by bioluminescent imaging,[3],stasis of tumor growth
same,growth of MMTV-wnt breast cancers,[4],no effects
same,hemoglobin levels,[5]; complete blood counts,decrease
same,white blood cell counts,[5]; complete blood counts,decrease
same,injection site damage,[5]; repetitive tail vein treatment,fibrotic damages of regional vessels at injection sites
same,blood chemistry: LDH level,[5]; [12],significant decrease
same,blood chemistry: electrolytes and kidney functions,[5]; [12],certain alterations
same,histological examination of major organs,[5]; [12],did not reveal any obvious abnormalities
same,specificity: Caspase8-mediated cleavage of p22Bid,[6],specifically targeted Taspase1
same,lysophospholipase D activity of autotaxin,[7],inhibited
same,mode of inhibition,[8]; non-linear regression of reaction curves,non-competitive
same,IC50,[1],~7.5 µM
same,reversible or irreversible inhibition (extended pre-incubation),"[1]; 5 μM, pre-incubation for extended periods of time",reversible
same,growth of MMTV-neu breast cancers,[9],consistently disrupted the growth
same,sensitivity compared to parental Taspase1−/− cell line,[10],increased sensitivity
same,sensitivity to treatment in vitro among NCI60 brain tumor cell lines,[11],most sensitive
O=C(O)Cc1ccc(Oc2ccc(CC(=O)O)cc2)cc1 [NSC74084],activity against Taspase1 (cleavage of p75MLL),[1],no demonstrable activity
Cc1cc(Cc2ccc3c(c2)OCO3)ccc1OCC(=O)O [NSC352678],activity against Taspase1 (cleavage of p75MLL),[1],no demonstrable activity
"O=[As](O)(O)O [arsenic acid, reference compound]",inhibition of Taspase1 by free arsenic acid,"[1]; up to 1 mM, 5 ng rTaspase1, 30 min preincubation",no detectable inhibition
"MCA-KISQLDGVDD-DNP ({MCA}-KISQLDGVDD-{DNP}) [FRPR, reference compound]",Km,"[8]; read-out: apparent KM, substrate of Taspase1",9.06 ± 2.8 µM

# From publication PMC3325786 (Cancer Research, 2011)
